Test results from the RNAGym collection of RNA variant scans (doi:10.1002/anie.201605470).

B1: Osa-1-4 twister ribozyme (parent)
chain: CCGCCUAACACUGCCAAUGCCGGUCCCAAGCCCGGAUAAAAGUGGAGGGGGCGG

Variants of: B1
Experiment: self-cleavage, relative activity (ratio to wild type); higher = more cleavage; co-transcriptional
Outline: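 A DNA template was synthesised for a 54-nucleotide twister ribozyme from Oryza sativa, with 97 % wild-type base and 1 % of each other base at each of the 48 positions downstream of the cleavage site. The ribozyme cleaved itself co-transcriptionally during 2 h of in vitro transcription at 37 °C. Reverse transcription with a template-switching oligonucleotide, PCR amplification and deep sequencing followed, and cleavage status came from reads with or without upstream sequence. Relative activity is the fraction cleaved normalised to wild type.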

Which self-cleavage does the source give for A40C C26U here?
The self-cleavage was 0.04.

Which self-cleavage does the source give for A40C C26A here?
The self-cleavage was 0.02.

With A40C C15A as the variant, how does the self-cleavage read?
The self-cleavage was 0.05.

Which self-cleavage does the source give for A40C C15U here?
Its self-cleavage is 0.05.

Which self-cleavage does the source give for A40C C15G here?
The self-cleavage was 0.04.

Which self-cleavage does the source give for A39U U43C here?
Its self-cleavage is 0.12.

With A39U U43A as the variant, how does the self-cleavage read?
The self-cleavage was 0.43.

With A39U U43G as the variant, how does the self-cleavage read?
Its self-cleavage is 0.18.

For A40C C21U, which self-cleavage is on record?
The self-cleavage was 0.09.

With A40C C21G as the variant, how does the self-cleavage read?
Its self-cleavage is 0.02.

For A40C C21A, which self-cleavage is on record?
Its self-cleavage is 0.07.

For A40G G23U, which self-cleavage is on record?
Its self-cleavage is 0.05.

Which self-cleavage does the source give for A40G G23C here?
The self-cleavage was 0.06.

With A40G G23A as the variant, how does the self-cleavage read?
The self-cleavage was 0.12.

With A40G C26G as the variant, how does the self-cleavage read?
Its self-cleavage is 0.14.

For A40G C26A, which self-cleavage is on record?
The self-cleavage was 0.05.

Which self-cleavage does the source give for A40G C26U here?
The self-cleavage was 0.13.

For A40C G44C, which self-cleavage is on record?
Its self-cleavage is 0.09.

Which self-cleavage does the source give for A40C G44A here?
The self-cleavage was 0.09.

Which self-cleavage does the source give for A40C G44U here?
Its self-cleavage is 0.06.

For A40C C11A, which self-cleavage is on record?
The self-cleavage was 0.05.

For A40C C11G, which self-cleavage is on record?
Its self-cleavage is 0.03.

For A40C C11U, which self-cleavage is on record?
Its self-cleavage is 0.07.

For A40G G47C, which self-cleavage is on record?
The self-cleavage was 0.06.

Which self-cleavage does the source give for A40G G47U here?
Its self-cleavage is 0.1.

For A40G G47A, which self-cleavage is on record?
The self-cleavage was 0.11.

For A40G G48A, which self-cleavage is on record?
Its self-cleavage is 0.08.

For A40G G48C, which self-cleavage is on record?
The self-cleavage was 0.08.

With A40G G48U as the variant, how does the self-cleavage read?
The self-cleavage was 0.06.

Which self-cleavage does the source give for A39U G42U here?
The self-cleavage was 0.07.

For A39U G42C, which self-cleavage is on record?
Its self-cleavage is 0.11.

Which self-cleavage does the source give for A39U G42A here?
The self-cleavage was 0.17.

Which self-cleavage does the source give for A40C U43C here?
The self-cleavage was 0.07.

Which self-cleavage does the source give for A40C U43A here?
Its self-cleavage is 0.07.

Which self-cleavage does the source give for A40C U43G here?
The self-cleavage was 0.07.

For A39U G48A, which self-cleavage is on record?
Its self-cleavage is 0.08.

With A39U G48U as the variant, how does the self-cleavage read?
The self-cleavage was 0.06.

With A39U G48C as the variant, how does the self-cleavage read?
Its self-cleavage is 0.05.

With A40G G13U as the variant, how does the self-cleavage read?
The self-cleavage was 0.02.

For A40G G13C, which self-cleavage is on record?
The self-cleavage was 0.03.

For A40G G13A, which self-cleavage is on record?
The self-cleavage was 0.06.

For A40G G45A, which self-cleavage is on record?
The self-cleavage was 0.09.

For A40G G45U, which self-cleavage is on record?
Its self-cleavage is 0.07.

For A40G G45C, which self-cleavage is on record?
Its self-cleavage is 0.07.

With A40C C31A as the variant, how does the self-cleavage read?
Its self-cleavage is 0.02.

With A40C C31U as the variant, how does the self-cleavage read?
Its self-cleavage is 0.06.

With A40C C31G as the variant, how does the self-cleavage read?
The self-cleavage was 0.02.

With A40G A46C as the variant, how does the self-cleavage read?
The self-cleavage was 0.06.

Which self-cleavage does the source give for A40G A46U here?
Its self-cleavage is 0.08.

Which self-cleavage does the source give for A40G A46G here?
Its self-cleavage is 0.05.

With A40G G30U as the variant, how does the self-cleavage read?
The self-cleavage was 0.05.

Which self-cleavage does the source give for A40G G30A here?
The self-cleavage was 0.03.

With A40G G30C as the variant, how does the self-cleavage read?
The self-cleavage was 0.04.

With A39U G30U as the variant, how does the self-cleavage read?
The self-cleavage was 0.05.

For A39U G30A, which self-cleavage is on record?
The self-cleavage was 0.04.

Which self-cleavage does the source give for A39U G30C here?
The self-cleavage was 0.05.

For A40C G34C, which self-cleavage is on record?
The self-cleavage was 0.06.

With A40C G34U as the variant, how does the self-cleavage read?
The self-cleavage was 0.05.

With A40C G34A as the variant, how does the self-cleavage read?
Its self-cleavage is 0.06.

For A40C G53U, which self-cleavage is on record?
The self-cleavage was 0.05.

With A40C G53C as the variant, how does the self-cleavage read?
The self-cleavage was 0.04.

Which self-cleavage does the source give for A40C G53A here?
The self-cleavage was 0.09.

With A40G G19C as the variant, how does the self-cleavage read?
The self-cleavage was 0.07.

Which self-cleavage does the source give for A40G G19U here?
Its self-cleavage is 0.11.

Which self-cleavage does the source give for A40G G19A here?
Its self-cleavage is 0.18.

Which self-cleavage does the source give for A40G U37C here?
Its self-cleavage is 0.9.

For A40G U37A, which self-cleavage is on record?
Its self-cleavage is 0.91.

Which self-cleavage does the source give for A40G U37G here?
Its self-cleavage is 1.02.

Which self-cleavage does the source give for A40C G48A here?
The self-cleavage was 0.02.

With A40C G48C as the variant, how does the self-cleavage read?
The self-cleavage was 0.02.

Which self-cleavage does the source give for A40C G48U here?
The self-cleavage was 0.03.

Which self-cleavage does the source give for A39U C52U here?
The self-cleavage was 1.

Which self-cleavage does the source give for A39U C52A here?
The self-cleavage was 0.96.

For A39U C52G, which self-cleavage is on record?
The self-cleavage was 1.01.

Which self-cleavage does the source give for A40G G54A here?
The self-cleavage was 0.3.

With A40G G54U as the variant, how does the self-cleavage read?
The self-cleavage was 0.46.

With A40G G54C as the variant, how does the self-cleavage read?
The self-cleavage was 0.26.

For A40C G22U, which self-cleavage is on record?
The self-cleavage was 0.07.

Which self-cleavage does the source give for A40C G22C here?
Its self-cleavage is 0.02.

With A40C G22A as the variant, how does the self-cleavage read?
The self-cleavage was 0.09.

With A39U C27G as the variant, how does the self-cleavage read?
Its self-cleavage is 0.09.

For A39U C27A, which self-cleavage is on record?
Its self-cleavage is 0.12.

Which self-cleavage does the source give for A39U C27U here?
Its self-cleavage is 0.12.
